# Results from different studies.
# Target: Activin receptor type-1B (ACVR1B, Homo sapiens, UniProt P36896)
# Residues used in one study (P36896 24-505): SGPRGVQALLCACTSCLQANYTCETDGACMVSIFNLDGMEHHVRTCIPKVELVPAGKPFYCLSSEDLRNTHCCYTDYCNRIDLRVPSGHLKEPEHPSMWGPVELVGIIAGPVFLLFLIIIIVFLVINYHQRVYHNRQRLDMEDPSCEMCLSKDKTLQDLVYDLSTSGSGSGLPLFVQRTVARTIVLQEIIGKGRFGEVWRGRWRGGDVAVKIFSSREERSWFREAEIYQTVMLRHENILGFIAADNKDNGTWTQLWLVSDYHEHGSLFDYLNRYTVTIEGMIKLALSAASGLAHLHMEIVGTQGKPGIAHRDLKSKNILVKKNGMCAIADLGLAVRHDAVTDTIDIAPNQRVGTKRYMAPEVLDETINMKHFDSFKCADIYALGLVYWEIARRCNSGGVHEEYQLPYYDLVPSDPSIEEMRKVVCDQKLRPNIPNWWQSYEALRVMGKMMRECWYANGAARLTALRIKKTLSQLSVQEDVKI
SMILES,assay,conditions,measurement,result
CCN(CC)c1ccc(C2=NNC(=O)CC2C)cc1[N+](=O)[O-] (centres unmarked),"enzyme activity, inhibitor",10 µM,remaining activity,109%
CN1CCC2(CC1)NC(=O)c1c(c3ccc(Cl)c(Cl)c3n1C)C2C#N (racemic),"thermal stability, DSF",10 µM,ΔTm,0.3 °C
Clc1ccc(Nc2nnc(Cc3ccncc3)c3ccccc23)cc1,cell-free assay,0.5 µM,remaining signal,108%
CS(=O)(=O)c1cc(C2(NC(=O)c3cncc4c3cnn4-c3ccc(F)cc3)CC2)ccn1,"cell-free assay, competition with immobilised ligand",1 µM,remaining binding,100%
CC(C)(C)c1nc2c(s1)c1nc(N)ncc1c1ccc(NS(=O)(=O)c3c(F)cccc3F)c(F)c12,"enzyme activity, inhibitor, radiometric",1 µM,remaining activity,84%
CNC(=O)c1cc(Oc2ccc(NC(=O)Nc3ccc(Cl)c(C(F)(F)F)c3)cc2)ccn1,"cell-free assay, inhibitor",0.3 µM,inhibition,-6%
O=C(Nc1cnn(-c2csc(C(=O)NC3COC3)c2)c1)Nc1ccccc1Cl,"enzyme activity, inhibitor",5 µM,remaining activity,124%
Cn1c2c(c3ccc(Cl)c(Cl)c31)C(C#N)C1(CCN(C(=O)OC(C)(C)C)CC1)NC2=O (racemic),"thermal stability, DSF",10 µM,ΔTm,-0.1 °C
Cc1cc(NC(=O)c2cccc3cc(-c4cccc5[nH]nc(N)c45)ccc23)ccc1F,"enzyme activity, inhibitor",0.1 µM,activity vs control,103%
COc1cc(Cl)c(C(=O)N[C@@H](CN[C@H]2CC[C@@H](N)CC2)Cc2ccc(C#N)cc2)cc1-c1ccc(CN[C@H](C)c2ccc(C)cc2)o1,"enzyme activity, inhibitor",1 µM,remaining activity,92%
O=C1Nc2ccc(Cl)cc2C1=Cc1cc(Cl)c(O)c(Cl)c1,cell-free assay,0.5 µM,remaining signal,127%
c1ccc(N2CCN(Cc3nc4ccccc4[nH]3)CC2)nc1,"cell-free assay, competition with immobilised ligand",1 µM,remaining binding,85%
CC(C)(O)[C@H]1CC[C@H](Nc2ccc3ncc(-c4cccc(C(F)(F)F)c4)n3n2)CC1,"enzyme activity, inhibitor",1 µM,remaining activity,100%
CN1CCN(c2cnc3c(C4CCN(C(=O)c5ccc(OC(F)(F)F)cc5N)CC4)ncnc3c2)CC1,"cell-free assay, competition with immobilised ligand",1 µM,remaining binding,79%
CN(C)C1CCN(CC#Cc2nn(C3CCCC3)c3nc(NCc4ccccc4)ncc23)C1 (centres unmarked),"enzyme activity, inhibitor, FRET",10 µM,inhibition,-8%
Cn1c2c(c3ccc(Cl)c(Cl)c31)C(C#N)C(C)(C)NC2=O (centres unmarked),"thermal stability, DSF",10 µM,ΔTm,2.9 °C
CCOCCn1cc(C(=O)Nc2ccc(-n3nc(-c4cccnc4)cc3C(F)(F)F)cn2)ccc1=O,"cell-free assay, competition with immobilised ligand",1 µM,remaining binding,79%
Nc1ncnc2occ(-c3ccc(NC(=O)Nc4cc(C(F)(F)F)ccc4F)cc3)c12,cell-free assay,20 µM,remaining signal,99%
COc1cc2ncnc(Nc3ccc(Oc4ccccc4)cc3C)c2cc1OC,"enzyme activity, inhibitor",1 µM,inhibition,-2%
Cn1nc(C(=O)NCc2ccc(C(=O)O)cc2)cc1-c1ccc2[nH]ccc2c1,"cell-free assay, competition with immobilised ligand",0.1 µM,remaining binding,83%
